Our source for the MIC values is ChEMBL document CHEMBL1275477, “Discovery and characterization of QPT-1, the progenitor of a new class of bacterial topoisomerase inhibitors” (Antimicrob Agents Chemother, 2008).

In brackets after ≈: the same amount, converted by molar mass.

Holding throughout (assay type): functional
Assay [1] has as its system Staphylococcus aureus. In words: Antimicrobial activity against Staphylococcus aureus 286607-R1 harboring wild type gyrB by broth microdilution method. In a few lines:
(§1)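 Broth microdilution MIC following National Committee for Clinical Laboratory Standards methods. Plasmid-borne GyrB in transformed S. aureus strains was overexpressed by adding 100 ng/ml doxycycline.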
A general note: Dilution methods test growth across graded concentrations, often in twofold steps.

Assay [2] deals with Staphylococcus aureus. Description: Antimicrobial activity against Staphylococcus aureus 286607-R1 by broth microdilution method. The gist of the method:
as §1

Assay [3] deals with Staphylococcus aureus. Description: Antimicrobial activity against Staphylococcus aureus RN4220 expressing gyrB D437N mutant gene by broth microdilution method. In a few lines:
as §1

The test system of assay [4] is Staphylococcus aureus. In words: Antibacterial activity against Staphylococcus aureus RN4220 by broth microdilution method. The gist of the method:
as §1

In the case of `CC1(C)S[C@@H]2[C@H](NC(=O)[C@H](N)c3ccccc3)C(=O)N2[C@H]1C(=O)O` [AMPICILLIN], the MIC with Staphylococcus aureus [1] stood at 2 mg/L (≈ 5.72 µM); against Staphylococcus aureus [2], 4 mg/L (≈ 11.4 µM); against Staphylococcus aureus [3], 2 mg/L (≈ 5.72 µM); in the assay on Staphylococcus aureus [4], 2 mg/L (≈ 5.72 µM).

Turning to `O=C(N[C@H](CO)[C@H](O)c1ccc([N+](=O)[O-])cc1)C(Cl)Cl` [CHLORAMPHENICOL], the MIC in the assay with Staphylococcus aureus [1], with Staphylococcus aureus [2], with Staphylococcus aureus [3] and in the assay on Staphylococcus aureus [4] was 8 mg/L (≈ 24.8 µM) in each case.

Take `CC[C@H]1OC(=O)[C@H](C)[C@@H](O[C@H]2C[C@@](C)(OC)[C@@H](O)[C@H](C)O2)[C@H](C)[C@@H](O[C@@H]2O[C@H](C)C[C@H](N(C)C)[C@H]2O)[C@](C)(O)C[C@@H](C)C(=O)[C@H](C)[C@@H](O)[C@]1(C)O` [ERYTHROMYCIN]: the MIC against Staphylococcus aureus [1], with Staphylococcus aureus [2], with Staphylococcus aureus [3] and in the assay with Staphylococcus aureus [4] was 0.5 mg/L (≈ 0.681 µM) throughout.

As to `NC[C@@H]1O[C@H](O[C@H]2[C@@H](O)[C@H](O[C@@H]3[C@@H](O)[C@H](N)C[C@H](N)[C@H]3O[C@H]3O[C@H](CN)[C@@H](O)[C@H](O)[C@H]3N)O[C@@H]2CO)[C@H](N)[C@@H](O)[C@@H]1O` [FRAMYCETIN], the minimum inhibitory concentration (MIC) with Staphylococcus aureus [1] was determined as 2 mg/L (≈ 3.25 µM); with Staphylococcus aureus [2], 4 mg/L (≈ 6.51 µM); with Staphylococcus aureus [3] it was 2 mg/L (≈ 3.25 µM); with Staphylococcus aureus [4], 2 mg/L (≈ 3.25 µM).

`NC[C@H]1O[C@H](O[C@H]2[C@H](O)[C@@H](O[C@H]3O[C@H](CO)[C@@H](O)[C@H](N)[C@H]3O)[C@H](N)C[C@@H]2N)[C@H](O)[C@@H](O)[C@@H]1O` [KANAMYCIN]: the minimal inhibitory concentration (MIC) with Staphylococcus aureus [1] worked out at 2 mg/L (≈ 4.13 µM); with Staphylococcus aureus [2], 4 mg/L (≈ 8.26 µM); in the assay on Staphylococcus aureus [3] it was 2 mg/L (≈ 4.13 µM); with Staphylococcus aureus [4], 2 mg/L (≈ 4.13 µM).

`CC(=O)NC[C@H]1CN(c2ccc(N3CCOCC3)c(F)c2)C(=O)O1` [LINEZOLID]: the minimal inhibitory concentration (MIC) in the assay with Staphylococcus aureus [1], against Staphylococcus aureus [2], against Staphylococcus aureus [3] and in the assay on Staphylococcus aureus [4] was 1 mg/L (≈ 2.96 µM) in each case.

Take `CCn1cc(C(=O)O)c(=O)c2ccc(C)nc21` [NALIDIXIC ACID]: the MIC turned out to be 32 mg/L (≈ 138 µM) in the assay on Staphylococcus aureus [1], 64 mg/L (≈ 276 µM) against Staphylococcus aureus [2], 32 mg/L (≈ 138 µM) in the assay with Staphylococcus aureus [3] and 32 mg/L (≈ 138 µM) against Staphylococcus aureus [4].

On to `CCn1cc(C(=O)O)c(=O)c2cc(F)c(N3CCNCC3)cc21` [NORFLOXACIN], for which the minimal inhibitory concentration (MIC) was 0.5 mg/L (≈ 1.57 µM) with Staphylococcus aureus [1], 2 mg/L (≈ 6.26 µM) with Staphylococcus aureus [2], 0.5 mg/L (≈ 1.57 µM) with Staphylococcus aureus [3] and 0.5 mg/L (≈ 1.57 µM) in the assay with Staphylococcus aureus [4].

In the case of `CO[C@H]1/C=C/O[C@@]2(C)Oc3c(C)c(O)c4c(O)c(c(/C=N/N5CCN(C)CC5)c(O)c4c3C2=O)NC(=O)/C(C)=C\C=C\[C@H](C)[C@H](O)[C@@H](C)[C@@H](O)[C@@H](C)[C@H](OC(C)=O)[C@@H]1C` [RIFAMPIN], the minimal inhibitory concentration (MIC) in the assay with Staphylococcus aureus [2] and in the assay with Staphylococcus aureus [4] was under 0.625 mg/L in each case.

For `CN[C@@H]1[C@H](O)[C@H](NC)[C@H]2O[C@@]3(O)C(=O)C[C@@H](C)O[C@H]3O[C@@H]2[C@H]1O` [SPECTINOMYCIN], the MIC against Staphylococcus aureus [1], in the assay on Staphylococcus aureus [2], with Staphylococcus aureus [3] and in the assay on Staphylococcus aureus [4] was 64 mg/L (≈ 193 µM) throughout.

For the molecule `CN[C@@H]1[C@H](O[C@H]2[C@H](O[C@H]3[C@H](O)[C@@H](O)[C@H](N=C(N)N)[C@@H](O)[C@@H]3N=C(N)N)O[C@@H](C)[C@]2(O)C=O)O[C@@H](CO)[C@H](O)[C@H]1O` [STREPTOMYCIN], the minimal inhibitory concentration (MIC) against Staphylococcus aureus [1], against Staphylococcus aureus [2], against Staphylococcus aureus [3] and in the assay on Staphylococcus aureus [4] was 4 mg/L (≈ 6.88 µM) in each case.

Consider `CN(C)[C@@H]1C(O)=C(C(N)=O)C(=O)[C@@]2(O)C(O)=C3C(=O)c4c(O)cccc4[C@@](C)(O)[C@H]3C[C@@H]12` [TETRACYCLINE], for which the MIC with Staphylococcus aureus [1], in the assay with Staphylococcus aureus [2], with Staphylococcus aureus [3] and with Staphylococcus aureus [4] was 0.125 mg/L (≈ 0.281 µM) in each case.

Usually MIC stands for the lowest concentration found to suppress growth. High values mean a need for much substance, low ones inhibition by little substance.
